pIC50: −log10 of the molar value.
Columns and labels:
[1] = target: T1, Aromatase (Homo sapiens, UniProt P11511)
T1 sequence (P11511 whole entry): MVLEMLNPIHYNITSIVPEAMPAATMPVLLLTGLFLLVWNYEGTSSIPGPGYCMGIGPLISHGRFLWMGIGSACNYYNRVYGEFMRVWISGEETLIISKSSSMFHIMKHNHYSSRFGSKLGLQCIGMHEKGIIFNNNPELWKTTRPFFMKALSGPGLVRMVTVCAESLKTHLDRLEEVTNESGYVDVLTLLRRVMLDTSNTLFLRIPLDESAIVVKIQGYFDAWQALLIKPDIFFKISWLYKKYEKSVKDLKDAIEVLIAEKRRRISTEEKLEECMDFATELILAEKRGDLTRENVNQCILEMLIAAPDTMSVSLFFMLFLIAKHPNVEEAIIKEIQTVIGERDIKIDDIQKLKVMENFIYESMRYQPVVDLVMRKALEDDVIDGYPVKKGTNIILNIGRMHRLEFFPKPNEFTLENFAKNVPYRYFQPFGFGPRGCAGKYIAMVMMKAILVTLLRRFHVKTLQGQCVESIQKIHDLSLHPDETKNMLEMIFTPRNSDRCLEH

[2] = target: T2, Steroid 17-alpha-hydroxylase/17,20 lyase (Homo sapiens, UniProt P05093); assay: Inhibition of human CYP17 expressed in Escherichia coli at 2.5 uM
T2 sequence (P05093 whole entry): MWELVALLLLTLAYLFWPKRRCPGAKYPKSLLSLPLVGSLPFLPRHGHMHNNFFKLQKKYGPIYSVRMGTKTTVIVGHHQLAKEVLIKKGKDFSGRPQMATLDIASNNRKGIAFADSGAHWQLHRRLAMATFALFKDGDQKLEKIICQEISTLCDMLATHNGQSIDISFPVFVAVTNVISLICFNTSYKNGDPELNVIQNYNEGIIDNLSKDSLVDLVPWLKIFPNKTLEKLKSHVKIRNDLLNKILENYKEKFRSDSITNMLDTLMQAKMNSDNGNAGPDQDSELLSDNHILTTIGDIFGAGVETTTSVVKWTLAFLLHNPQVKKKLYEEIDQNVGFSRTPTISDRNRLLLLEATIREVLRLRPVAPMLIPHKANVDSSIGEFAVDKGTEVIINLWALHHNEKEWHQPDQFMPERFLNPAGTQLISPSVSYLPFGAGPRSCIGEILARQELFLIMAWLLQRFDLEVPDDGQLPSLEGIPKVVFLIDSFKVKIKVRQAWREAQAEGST

[3] = target: T2, Steroid 17-alpha-hydroxylase/17,20 lyase; assay: Inhibition of human CYP17 expressed in Escherichia coli
[4] = target: T1, Aromatase; assay: Inhibition of aromatase from human placental microsomes at 10 uM
Summary of the method: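 Human placental microsomes were incubated with 1β[3H]androstenedione (500 nM) as substrate. Aromatization was quantified by measuring the tritiated water formed, and results are reported as % inhibition at 10 μM test concentration. Fadrozole served as the positive control.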

SMILES | pIC50 [1] | inhibition at 2.5 µM [2] | pIC50 [3] | inhibition at 10 µM [4]
c1ccc(Oc2ccccc2Cn2ccnc2)cc1 | 6.41 | 8% |  | 
O=c1c2ccccc2sc2c(Cn3ccnc3)cccc12 | 8.40 | 28% |  | 
O=c1c2ccccc2oc2ccc(Cn3ccnc3)cc12 | 5.10 | 11% |  | 
O=c1c2ccccc2oc2cccc(Cn3ccnc3)c12 | 6.82 |  | 6.06 | 
O=[N+]([O-])c1ccc(Cn2ccnc2)c(Oc2ccccc2)c1 | 7.94 |  |  | 
O=c1c2ccccc2oc2c(Cn3ccnc3)cc([N+](=O)[O-])cc12 | 7.28 |  |  | 
O=c1c2ccccc2oc2c(Cn3ccnc3)c([N+](=O)[O-])ccc12 | 5.72 | 9% |  | 
O=c1c2ccccc2sc2c(Cn3ccnc3)ccc([N+](=O)[O-])c12 | 7.78 | 5% |  | 
O=c1c2cccnc2oc2c(Cn3ccnc3)ccc([N+](=O)[O-])c12 | 7.00 |  |  | 
O=c1c2ccccc2oc2c(Cn3ccnc3)cccc12 | 7.77 | 17% |  | 
O=[N+]([O-])c1ccc(Cn2ccnc2)c(Sc2ccccc2)c1 | 8.25 | 17% |  | 
CC(=O)N1CCN(c2ccc(OCC3COC(Cn4ccnc4)(c4ccc(Cl)cc4Cl)O3)cc2)CC1 (stereo not given) [KETOCONAZOLE] |  |  |  | 17.7%

Reference: ChEMBL document CHEMBL1155447 (J Med Chem, 2010)
